This note sets out measurements from ChEMBL document CHEMBL3414516, “Novel pyridyl substituted 4,5-dihydro-[1,2,4]triazolo[4,3-a]quinolines as potent and selective aldosterone synthase inhibitors with improved in vitro metabolic stability” (J Med Chem, 2015).

One data set has as its target Cytochrome P450 3A4 (Homo sapiens, UniProt P08684). Nature of the data set: Inhibition of human recombinant CYP3A4 using midazolam substrate by LC-MS/MS method. The format is ADME. A digest of the protocol: (§1)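 Compounds tested in duplicate at six concentrations up to 50 μM. Acetonitrile quench at one time point, then LC–MS/MS of probe metabolites. Metabolites were normalized to vehicle controls and IC50 calculated.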

Another data set deals with Cytochrome P450 2D6 (Homo sapiens, UniProt P10635). Put plainly: Inhibition of human recombinant CYP2D6 using bufuralol substrate by LC-MS/MS method. It is filed as ADME. Summed up: as §1
For a further data set, the target named is T1, Cytochrome P450 1A2 (Homo sapiens, UniProt P05177).
T1 sequence (P05177 whole entry): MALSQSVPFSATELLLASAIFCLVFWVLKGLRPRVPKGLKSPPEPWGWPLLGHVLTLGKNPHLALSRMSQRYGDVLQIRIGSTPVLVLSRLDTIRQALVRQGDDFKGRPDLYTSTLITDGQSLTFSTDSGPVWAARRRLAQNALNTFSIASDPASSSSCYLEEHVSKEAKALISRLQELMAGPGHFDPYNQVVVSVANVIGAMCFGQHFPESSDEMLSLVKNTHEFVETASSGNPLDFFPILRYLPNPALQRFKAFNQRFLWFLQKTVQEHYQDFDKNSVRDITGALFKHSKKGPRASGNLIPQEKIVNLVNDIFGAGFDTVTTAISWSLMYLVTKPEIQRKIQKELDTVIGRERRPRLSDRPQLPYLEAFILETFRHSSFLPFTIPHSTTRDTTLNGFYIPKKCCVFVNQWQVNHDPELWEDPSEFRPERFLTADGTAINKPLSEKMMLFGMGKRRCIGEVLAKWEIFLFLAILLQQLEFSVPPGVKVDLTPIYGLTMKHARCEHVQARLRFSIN
Nature of the data set: Inhibition of human recombinant CYP1A2 using phenacetin substrate by LC-MS/MS method. The format is ADME. Summed up: as §1

A short description of data set [1]: Intrinsic clearance in human hepatic microsomes at 1 uM in presence of NADPH system by LC-MS/MS method. As to conditions: liver microsomes, read-out: CLH. It is filed as ADME. A digest of the protocol: (§2)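 Pooled mixed-gender human liver microsomes at 0.5 mg/mL final protein in potassium phosphate–MgCl₂ buffer (100 mM, pH 7.4). Compound at 1 μM final with NADPH system, 37 °C. Samples at 2, 5, 15, 30 and 45 min, quenched with acetonitrile, vortexed, centrifuged, and supernatant analysed by LC–MS/MS.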
(Liver microsomes are a subcellular fraction often used to study metabolism.)

A further data set addresses Cytochrome P450 2C9 (Homo sapiens, UniProt P11712). Nature of the data set: Inhibition of human recombinant CYP2C9 using diclofenac substrate by LC-MS/MS method. The format is ADME. Summed up: as §1
For a further data set, the target named is T2, Aromatase (Homo sapiens, UniProt P11511).
T2 sequence (P11511 whole entry): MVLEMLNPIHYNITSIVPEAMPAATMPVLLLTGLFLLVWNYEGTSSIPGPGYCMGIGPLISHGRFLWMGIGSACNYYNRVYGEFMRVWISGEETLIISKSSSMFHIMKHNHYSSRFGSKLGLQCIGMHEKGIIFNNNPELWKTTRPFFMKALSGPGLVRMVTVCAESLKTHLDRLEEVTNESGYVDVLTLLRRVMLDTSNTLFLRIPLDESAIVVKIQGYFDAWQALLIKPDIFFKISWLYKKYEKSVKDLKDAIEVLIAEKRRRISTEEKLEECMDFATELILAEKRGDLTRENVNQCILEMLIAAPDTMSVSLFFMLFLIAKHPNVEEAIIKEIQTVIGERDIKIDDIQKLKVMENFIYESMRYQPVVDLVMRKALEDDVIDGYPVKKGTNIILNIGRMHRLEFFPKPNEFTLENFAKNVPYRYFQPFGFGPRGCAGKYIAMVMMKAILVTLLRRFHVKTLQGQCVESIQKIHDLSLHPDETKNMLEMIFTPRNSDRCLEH
Put plainly: Inhibition of CYP19 in human placental microsomes using [1beta-3H]androstenedione substrate. Set-up: species or system Placenta.

Data set [2] can be described thus: Half life in human hepatic microsomes at 1 uM in presence of NADPH system by LC-MS/MS method. The format is ADME, Microsome. As to conditions: liver microsomes. A digest of the protocol:
as §2

A further data set has as its target Cytochrome P450 2C19 (Homo sapiens, UniProt P33261). Nature of the data set: Inhibition of human recombinant CYP2C19 using smephenytoin substrate by LC-MS/MS method. It is filed as ADME. A digest of the protocol:
as §1

The species entered for the next data set is Homo sapiens. Nature of the data set: Selectivity index, ratio of IC50 for human CYP11B1 to IC50 human CYP11B2.
In data set [3] the target is T3, Steroid 17-alpha-hydroxylase/17,20 lyase (Homo sapiens, UniProt P05093).
T3 sequence (P05093 whole entry): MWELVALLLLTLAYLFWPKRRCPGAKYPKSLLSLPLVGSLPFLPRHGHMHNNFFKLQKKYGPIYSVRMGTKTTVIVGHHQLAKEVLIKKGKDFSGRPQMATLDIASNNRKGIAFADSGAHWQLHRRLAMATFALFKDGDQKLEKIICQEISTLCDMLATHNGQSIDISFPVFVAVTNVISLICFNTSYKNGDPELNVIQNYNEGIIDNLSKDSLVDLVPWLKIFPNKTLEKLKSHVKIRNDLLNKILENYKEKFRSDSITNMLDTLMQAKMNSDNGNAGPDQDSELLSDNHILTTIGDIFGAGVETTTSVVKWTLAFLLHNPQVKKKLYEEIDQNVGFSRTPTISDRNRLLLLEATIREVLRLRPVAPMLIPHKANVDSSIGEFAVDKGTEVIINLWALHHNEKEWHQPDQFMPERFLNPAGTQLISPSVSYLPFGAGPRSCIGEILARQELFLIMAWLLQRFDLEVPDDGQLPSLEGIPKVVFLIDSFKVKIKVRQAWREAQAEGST
Put plainly: Inhibition of human CYP17 expressed in Escherichia coli coexpressing human CYP17 and NADPH-P450 reductase.

Data set [4] addresses T4, Cytochrome P450 11B2, mitochondrial (Homo sapiens, UniProt P19099).
T4 sequence (P19099 whole entry): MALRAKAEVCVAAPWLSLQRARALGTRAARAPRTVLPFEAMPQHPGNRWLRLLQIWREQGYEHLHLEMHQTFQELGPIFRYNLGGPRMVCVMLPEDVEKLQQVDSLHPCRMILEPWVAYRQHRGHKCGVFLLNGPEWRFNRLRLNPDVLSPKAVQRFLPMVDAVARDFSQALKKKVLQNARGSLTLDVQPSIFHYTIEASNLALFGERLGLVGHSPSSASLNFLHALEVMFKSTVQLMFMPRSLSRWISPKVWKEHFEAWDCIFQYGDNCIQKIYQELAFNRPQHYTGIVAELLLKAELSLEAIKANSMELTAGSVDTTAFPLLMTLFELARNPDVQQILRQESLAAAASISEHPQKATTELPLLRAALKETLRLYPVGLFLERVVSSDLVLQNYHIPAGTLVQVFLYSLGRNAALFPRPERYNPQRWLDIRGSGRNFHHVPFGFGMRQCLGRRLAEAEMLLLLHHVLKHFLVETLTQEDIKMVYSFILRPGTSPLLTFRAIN
Put plainly: Inhibition of human CYP11B2 expressed in V79 MZh cells using [14C]-deoxycorticosterone substrate incubated for 6 hrs by HPTLC method. It is filed as cell-based, V79MZh. Summed up:
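V79 MZh cells expressing human CYP11B1 or CYP11B2 were incubated 6 h with [¹⁴C]-deoxycorticosterone and inhibitor at various concentrations. Steroids were extracted with ethyl acetate, separated by HPTLC and quantified by phosphoimager.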

A short description of data set [5]: Stability in human hepatic microsomes assessed as unchanged compound level at 1 uM after 120 mins in presence of NADPH system by LC-MS/MS method. As to conditions: liver microsomes, read-out: Stability. It is filed as ADME, Microsome.

Cytochrome P450 2D6, sequence (P10635 whole entry): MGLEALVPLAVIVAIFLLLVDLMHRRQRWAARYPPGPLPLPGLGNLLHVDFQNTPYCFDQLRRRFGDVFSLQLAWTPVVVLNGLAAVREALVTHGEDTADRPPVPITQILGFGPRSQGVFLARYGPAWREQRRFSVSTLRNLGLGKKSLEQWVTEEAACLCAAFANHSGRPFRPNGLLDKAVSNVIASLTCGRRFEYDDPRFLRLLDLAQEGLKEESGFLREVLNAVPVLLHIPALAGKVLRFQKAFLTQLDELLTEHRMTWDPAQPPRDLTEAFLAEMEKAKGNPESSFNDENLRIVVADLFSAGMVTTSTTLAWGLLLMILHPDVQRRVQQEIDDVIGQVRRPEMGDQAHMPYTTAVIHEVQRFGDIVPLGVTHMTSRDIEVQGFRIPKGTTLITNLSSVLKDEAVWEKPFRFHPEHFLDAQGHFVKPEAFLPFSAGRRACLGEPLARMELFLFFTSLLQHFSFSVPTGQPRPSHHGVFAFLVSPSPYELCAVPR
Cytochrome P450 2C9, sequence (P11712 whole entry): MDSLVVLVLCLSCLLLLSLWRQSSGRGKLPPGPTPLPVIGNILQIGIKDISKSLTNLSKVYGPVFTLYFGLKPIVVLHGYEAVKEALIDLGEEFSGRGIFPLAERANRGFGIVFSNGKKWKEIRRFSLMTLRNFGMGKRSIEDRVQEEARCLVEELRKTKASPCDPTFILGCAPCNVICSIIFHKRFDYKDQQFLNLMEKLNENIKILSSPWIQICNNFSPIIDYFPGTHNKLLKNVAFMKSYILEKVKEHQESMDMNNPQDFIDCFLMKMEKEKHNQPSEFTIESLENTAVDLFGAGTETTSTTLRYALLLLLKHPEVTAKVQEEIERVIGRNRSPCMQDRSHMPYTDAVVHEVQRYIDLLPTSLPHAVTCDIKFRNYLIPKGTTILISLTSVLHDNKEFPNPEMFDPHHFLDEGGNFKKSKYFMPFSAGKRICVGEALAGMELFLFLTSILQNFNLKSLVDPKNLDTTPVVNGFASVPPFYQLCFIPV
Cytochrome P450 2C19, sequence (P33261 whole entry): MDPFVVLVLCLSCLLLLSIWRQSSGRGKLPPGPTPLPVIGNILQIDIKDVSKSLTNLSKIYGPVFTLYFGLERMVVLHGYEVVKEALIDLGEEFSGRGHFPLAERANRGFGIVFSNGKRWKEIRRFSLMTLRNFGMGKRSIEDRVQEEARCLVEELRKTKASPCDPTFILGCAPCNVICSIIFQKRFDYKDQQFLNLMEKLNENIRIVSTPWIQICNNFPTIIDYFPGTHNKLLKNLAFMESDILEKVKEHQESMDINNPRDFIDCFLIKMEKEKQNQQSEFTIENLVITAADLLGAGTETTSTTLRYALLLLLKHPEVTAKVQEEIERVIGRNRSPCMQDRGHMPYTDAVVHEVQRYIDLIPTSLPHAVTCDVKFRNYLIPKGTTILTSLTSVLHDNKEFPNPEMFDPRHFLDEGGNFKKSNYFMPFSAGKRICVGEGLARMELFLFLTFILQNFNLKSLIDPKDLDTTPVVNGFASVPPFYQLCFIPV
Cytochrome P450 3A4, sequence (P08684 whole entry): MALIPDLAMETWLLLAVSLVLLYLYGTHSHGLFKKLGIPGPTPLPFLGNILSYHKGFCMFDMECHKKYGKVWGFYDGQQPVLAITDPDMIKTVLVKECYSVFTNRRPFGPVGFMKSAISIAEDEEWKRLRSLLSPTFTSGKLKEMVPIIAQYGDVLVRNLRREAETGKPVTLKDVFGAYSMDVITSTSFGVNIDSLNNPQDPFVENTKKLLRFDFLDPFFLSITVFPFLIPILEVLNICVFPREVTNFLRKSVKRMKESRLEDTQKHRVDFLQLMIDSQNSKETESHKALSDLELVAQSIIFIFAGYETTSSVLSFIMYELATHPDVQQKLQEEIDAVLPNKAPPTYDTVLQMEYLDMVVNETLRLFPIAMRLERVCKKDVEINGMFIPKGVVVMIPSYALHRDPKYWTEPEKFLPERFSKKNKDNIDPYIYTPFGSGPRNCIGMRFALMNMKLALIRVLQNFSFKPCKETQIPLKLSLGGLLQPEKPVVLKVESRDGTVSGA

Take `Cc1nnc2n1-c1c(F)cc(-c3cncc(F)c3)cc1CC2`: the IC50 (usually the concentration at which inhibition is half-maximal) on Cytochrome P450 3A4 was above 50 µM; at Cytochrome P450 2D6, above 50 µM; on Cytochrome P450 1A2, above 50 µM; on Cytochrome P450 2C9, above 50 µM; on Aromatase it was above 10 µM; at Cytochrome P450 2C19, above 50 µM. In addition, the IC50 in data set [3] was above 10 µM; in [4], 89.7 nM. For the same compound, the microsomal CLint at 1 µM in [1] was determined as 12 µL/min/mg. Besides, the half-life (usually the time needed for the level to fall by half in the phase considered) at 1 µM in [2] is above 120 min. Further, the Ratio IC50 in the data set filed under Homo sapiens was found to be 329.

As for `Cc1ccncc1-c1cc(F)c2c(c1)CCc1nnc(C)n1-2`, the IC50 is above 50 µM at Cytochrome P450 3A4; above 50 µM on Cytochrome P450 2D6; above 50 µM at Cytochrome P450 1A2; above 50 µM at Cytochrome P450 2C9; above 10 µM against Aromatase; above 50 µM at Cytochrome P450 2C19. Besides, the IC50 in data set [3] is above 10 µM; in data set [4], 4.2 nM. Besides, in data set [1], the microsomal CLint at 1 µM came to 4 µL/min/mg. For the same compound, the half-life at 1 µM in [2] is above 120 min. Further, the Ratio IC50 in the data set filed under Homo sapiens worked out at 422. Also, in data set [5], the remaining at 2 h, 1 µM is 80%.
